How the values were obtained:
Format in all cases: functional
[1] = system: Phytophthora infestans; test: Antifungal activity against Phytophthora infestans assessed as inhibition of late tomato blight disease on tomato cultivar Rutgers plants at 100 ppm measured 24 hr post fungal inoculation relative to untreated control
Summary of the method: (§1)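 Whole-plant protectant test: pure compounds in acetone, serially diluted in acetone to 6.25, 25 or 100 ppm and applied to plants.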

[2] = system: Puccinia graminis f. tritici; test: Antifungal activity against Puccinia graminis f. tritici assessed as inhibition of wheat stem rust disease on wheat cultivar Yuma at 6.25 ppm measured 96 hr post fungal inoculation relative to untreated control; summary of the method: as §1
[3] = system: Puccinia graminis f. tritici; test: Antifungal activity against Puccinia graminis f. tritici assessed as inhibition of wheat stem rust disease on wheat cultivar Yuma at 6.25 ppm measured 24 hr post fungal inoculation relative to untreated control; summary of the method: as §1
[4] = system: Phytophthora infestans; test: Antifungal activity against Phytophthora infestans assessed as inhibition of late tomato blight disease on tomato cultivar Rutgers plants at 6.25 ppm measured 24 hr post fungal inoculation relative to untreated control; summary of the method: as §1
[5] = system: Phytophthora infestans; test: Antifungal activity against Phytophthora infestans assessed as inhibition of late tomato blight disease on tomato cultivar Rutgers plants at 100 ppm measured 96 hr post fungal inoculation relative to untreated control; summary of the method: as §1
[6] = system: Plasmopara viticola; test: Antifungal activity against Plasmopara viticola assessed as inhibition of grape downy mildew disease on vines cultivar Carignane plants at 100 ppm measured 96 hr post fungal inoculation relative to untreated control; summary of the method: as §1
[7] = system: Parastagonospora nodorum; test: Antifungal activity against Phaeosphaeria nodorum assessed as inhibition of glume blotch disease on wheat cultivar Yuma plants at 6.25 ppm measured 24 hr post fungal inoculation relative to untreated control; summary of the method: as §1
[8] = system: Plasmopara viticola; test: Antifungal activity against Plasmopara viticola assessed as inhibition of grape downy mildew disease on vines cultivar Carignane plants at 100 ppm measured 24 hr post fungal inoculation relative to untreated control; summary of the method: as §1
[9] = system: Zymoseptoria tritici; test: Antifungal activity against Zymoseptoria tritici assessed as inhibition of wheat leaf spot disease on wheat cultivar Yuma at 6.25 ppm measured 24 hr post fungal inoculation relative to untreated control; summary of the method: as §1
[10] = system: Parastagonospora nodorum; test: Antifungal activity against Phaeosphaeria nodorum assessed as inhibition of glume blotch disease on wheat cultivar Yuma plants at 100 ppm measured 24 hr post fungal inoculation relative to untreated control; summary of the method: as §1
[11] = system: Puccinia graminis f. tritici; test: Antifungal activity against Puccinia graminis f. tritici assessed as inhibition of wheat stem rust disease on wheat cultivar Yuma at 100 ppm measured 96 hr post fungal inoculation relative to untreated control; summary of the method: as §1
[12] = system: Plasmopara viticola; test: Antifungal activity against Plasmopara viticola assessed as inhibition of grape downy mildew disease on vines cultivar Carignane plants at 6.25 ppm measured 24 hr post fungal inoculation relative to untreated control; summary of the method: as §1
[13] = system: Puccinia graminis f. tritici; test: Antifungal activity against Puccinia graminis f. tritici assessed as inhibition of wheat stem rust disease on wheat cultivar Yuma at 25 ppm measured 24 hr post fungal inoculation relative to untreated control; summary of the method: as §1
[14] = system: Plasmopara viticola; test: Antifungal activity against Plasmopara viticola assessed as inhibition of grape downy mildew disease on vines cultivar Carignane plants at 25 ppm measured 24 hr post fungal inoculation relative to untreated control; summary of the method: as §1
[15] = system: Puccinia graminis f. tritici; test: Antifungal activity against Puccinia graminis f. tritici assessed as inhibition of wheat stem rust disease on wheat cultivar Yuma at 100 ppm measured 24 hr post fungal inoculation relative to untreated control; summary of the method: as §1
[16] = system: Phytophthora infestans; test: Antifungal activity against Phytophthora infestans assessed as inhibition of late tomato blight disease on tomato cultivar Rutgers plants at 6.25 ppm measured 96 hr post fungal inoculation relative to untreated control; summary of the method: as §1
[17] = system: Zymoseptoria tritici; test: Antifungal activity against Zymoseptoria tritici assessed as inhibition of wheat leaf spot disease on wheat cultivar Yuma at 100 ppm measured 24 hr post fungal inoculation relative to untreated control; summary of the method: as §1
[18] = system: Puccinia graminis f. tritici; test: Antifungal activity against Puccinia graminis f. tritici assessed as inhibition of wheat stem rust disease on wheat cultivar Yuma at 25 ppm measured 96 hr post fungal inoculation relative to untreated control; summary of the method: as §1
[19] = system: Zymoseptoria tritici; test: Antifungal activity against Zymoseptoria tritici assessed as inhibition of wheat leaf spot disease on wheat cultivar Yuma at 25 ppm measured 24 hr post fungal inoculation relative to untreated control; summary of the method: as §1
[20] = system: Parastagonospora nodorum; test: Antifungal activity against Phaeosphaeria nodorum assessed as inhibition of glume blotch disease on wheat cultivar Yuma plants at 25 ppm measured 24 hr post fungal inoculation relative to untreated control; summary of the method: as §1
[21] = system: Phytophthora infestans; test: Antifungal activity against Phytophthora infestans assessed as inhibition of late tomato blight disease on tomato cultivar Rutgers plants at 25 ppm measured 24 hr post fungal inoculation relative to untreated control; summary of the method: as §1
[22] = system: Phytophthora infestans; test: Antifungal activity against Phytophthora infestans assessed as inhibition of late tomato blight disease on tomato cultivar Rutgers plants at 25 ppm measured 96 hr post fungal inoculation relative to untreated control; summary of the method: as §1
[23] = system: Plasmopara viticola; test: Antifungal activity against Plasmopara viticola assessed as inhibition of grape downy mildew disease on vines cultivar Carignane plants at 6.25 ppm measured 96 hr post fungal inoculation relative to untreated control; summary of the method: as §1
[24] = system: Plasmopara viticola; test: Antifungal activity against Plasmopara viticola assessed as inhibition of grape downy mildew disease on vines cultivar Carignane plants at 25 ppm measured 96 hr post fungal inoculation relative to untreated control; summary of the method: as §1

C=C1[C@@H]2[C@H](O)C=C(C=O)[C@H](C=O)[C@@]2(C)[C@H](OC(=O)/C=C/c2ccccc2)C[C@@H]1C
inhibition at 100 ppm [1]: 100%
inhibition at 6.25 ppm [2]: 0%
inhibition at 6.25 ppm [3]: 0%
inhibition at 6.25 ppm [4]: 72%
inhibition at 100 ppm [5]: 3%
inhibition at 100 ppm [6]: 86%
inhibition at 6.25 ppm [7]: 0%
inhibition at 100 ppm [8]: 76%
inhibition at 6.25 ppm [9]: 0%
inhibition at 100 ppm [10]: 73%
inhibition at 100 ppm [11]: 61%
inhibition at 6.25 ppm [12]: 0%
inhibition at 25 ppm [13]: 8%
inhibition at 25 ppm [14]: 28%
inhibition at 100 ppm [15]: 77%
inhibition at 6.25 ppm [16]: 0%
inhibition at 100 ppm [17]: 0%
inhibition at 25 ppm [18]: 4%
inhibition at 25 ppm [19]: 0%
inhibition at 25 ppm [20]: 0%
inhibition at 25 ppm [21]: 82%
inhibition at 25 ppm [22]: 7%
inhibition at 6.25 ppm [23]: 0%
inhibition at 25 ppm [24]: 0%

C=C1[C@@H]2[C@@H](O)C=C(C=O)[C@H](C=O)[C@@]2(C)[C@H](OC(=O)/C=C/c2ccccc2)C[C@@H]1C
inhibition at 100 ppm [1]: 100%
inhibition at 6.25 ppm [3]: 4%
inhibition at 6.25 ppm [4]: 74%
inhibition at 6.25 ppm [7]: 33%
inhibition at 100 ppm [8]: 89%
inhibition at 6.25 ppm [9]: 0%
inhibition at 100 ppm [10]: 96%
inhibition at 6.25 ppm [12]: 2%
inhibition at 25 ppm [13]: 15%
inhibition at 25 ppm [14]: 19%
inhibition at 100 ppm [15]: 85%
inhibition at 100 ppm [17]: 0%
inhibition at 25 ppm [19]: 0%
inhibition at 25 ppm [20]: 73%
inhibition at 25 ppm [21]: 91%

C=C1[C@@H](C)C[C@@H](O)[C@]2(C)[C@@H](C=O)C(C=O)=CC[C@@H]12
inhibition at 100 ppm [1]: 28%
inhibition at 6.25 ppm [3]: 0%
inhibition at 6.25 ppm [4]: 19%
inhibition at 6.25 ppm [7]: 0%
inhibition at 100 ppm [8]: 24%
inhibition at 6.25 ppm [9]: 0%
inhibition at 100 ppm [10]: 60%
inhibition at 6.25 ppm [12]: 7%
inhibition at 25 ppm [13]: 0%
inhibition at 25 ppm [14]: 4%
inhibition at 100 ppm [15]: 0%
inhibition at 100 ppm [17]: 0%
inhibition at 25 ppm [19]: 0%
inhibition at 25 ppm [20]: 0%
inhibition at 25 ppm [21]: 36%

C=C1[C@@H](C)C[C@@H](OC)[C@]2(C)[C@@H](C=O)C(C=O)=CC[C@@H]12
inhibition at 100 ppm [1]: 98%
inhibition at 6.25 ppm [3]: 0%
inhibition at 6.25 ppm [4]: 3%
inhibition at 6.25 ppm [7]: 20%
inhibition at 100 ppm [8]: 70%
inhibition at 6.25 ppm [9]: 0%
inhibition at 100 ppm [10]: 20%
inhibition at 6.25 ppm [12]: 9%
inhibition at 25 ppm [13]: 0%
inhibition at 25 ppm [14]: 33%
inhibition at 100 ppm [15]: 21%
inhibition at 100 ppm [17]: 0%
inhibition at 25 ppm [19]: 0%
inhibition at 25 ppm [20]: 20%
inhibition at 25 ppm [21]: 67%

C=C1[C@@H](C)C[C@@H](OC(=O)/C=C/c2ccccc2)[C@]2(C)[C@@H]3C(=CC[C@@H]12)[C@@H](OC)O[C@H]3OC
inhibition at 100 ppm [1]: 99%
inhibition at 6.25 ppm [2]: 0%
inhibition at 6.25 ppm [3]: 4%
inhibition at 6.25 ppm [4]: 47%
inhibition at 100 ppm [5]: 14%
inhibition at 100 ppm [6]: 57%
inhibition at 6.25 ppm [7]: 0%
inhibition at 100 ppm [8]: 74%
inhibition at 6.25 ppm [9]: 0%
inhibition at 100 ppm [10]: 20%
inhibition at 100 ppm [11]: 19%
inhibition at 6.25 ppm [12]: 7%
inhibition at 25 ppm [13]: 4%
inhibition at 25 ppm [14]: 61%
inhibition at 100 ppm [15]: 71%
inhibition at 6.25 ppm [16]: 0%
inhibition at 100 ppm [17]: 0%
inhibition at 25 ppm [18]: 0%
inhibition at 25 ppm [19]: 0%
inhibition at 25 ppm [20]: 0%
inhibition at 25 ppm [21]: 78%
inhibition at 25 ppm [22]: 6%
inhibition at 6.25 ppm [23]: 0%
inhibition at 25 ppm [24]: 23%

C=C1[C@@H]2[C@@H](O)C=C3[C@@H](OC)O[C@@H](OC)[C@@H]3[C@@]2(C)[C@H](OC(=O)/C=C/c2ccccc2)C[C@@H]1C
inhibition at 100 ppm [1]: 0%
inhibition at 6.25 ppm [3]: 0%
inhibition at 6.25 ppm [4]: 0%
inhibition at 6.25 ppm [7]: 0%
inhibition at 100 ppm [8]: 0%
inhibition at 6.25 ppm [9]: 43%
inhibition at 100 ppm [10]: 0%
inhibition at 6.25 ppm [12]: 0%
inhibition at 25 ppm [13]: 4%
inhibition at 25 ppm [14]: 0%
inhibition at 100 ppm [15]: 7%
inhibition at 100 ppm [17]: 78%
inhibition at 25 ppm [19]: 33%
inhibition at 25 ppm [20]: 0%
inhibition at 25 ppm [21]: 0%

Source: ChEMBL document CHEMBL3046621, “Fungicidal sesquiterpene dialdehyde cinnamates from Pseudowintera axillaris” (2006)
